Data as given in ChEMBL document CHEMBL1240430, “Design & synthesis of 2-(substituted aryloxy)-5-(substituted benzylidene)-3-phenyl-2,5-dihydro-1H-[1,2,4] triazin-6-one as potential anticonvulsant agents” (Eur J Med Chem, 2010).
Active and inactive are the calls of the source. The rule behind the calls is not given here.

How the values were obtained:
[1] = Neurotoxicity against ip dosed albino mouse assessed as inability of animal to maintain equilibrium on rod for 1 min after 4 hrs by rotarod test; conditions: in vivo
[2] = test system: Mus musculus; experiment: Anticonvulsant activity in ip dosed albino mouse assessed as protection against MES-induced seizures after 0.5 hrs; assay type: functional
Outline: (§1)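 Male albino mice (20-25 g) given test compounds i.p., suspended in 30% PEG 200, at 0.01 ml/g body weight, at 30, 100 and 300 mg/kg to 1–6 animals. Seizure protection checked 0.5 h and 4 h after dosing. Value is the minimal dose protecting 50% or more of animals.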

[3] = test system: Mus musculus; experiment: Anticonvulsant activity in ip dosed albino mouse assessed as protection against scPTZ-induced seizures after 0.5 hrs; assay type: functional
Outline: as §1

[4] = test system: Mus musculus; experiment: Reduction of immobility time in albino Swiss mouse at 100 mg/kg, ip pretreated for 1 hrs by forced swimming test; assay type: functional; conditions: route intraperitoneal
[5] = test system: Mus musculus; experiment: Anticonvulsant activity in ip dosed albino mouse assessed as protection against scPTZ-induced seizures after 4 hrs; assay type: functional
Outline: as §1

[6] = test system: Mus musculus; experiment: Anticonvulsant activity in ip dosed albino mouse assessed as protection against MES-induced seizures after 4 hrs; assay type: functional
Outline: as §1

[7] = Neurotoxicity against ip dosed albino mouse assessed as inability of animal to maintain equilibrium on rod for 1 min after 0.5 hrs by rotarod test; conditions: in vivo

SMILES | TD50 at 4 h [1] [mg/kg] | ED50 [2] [mg/kg] | ED50 [3] [mg/kg] | Time [4] [s] | ED50 [5] | ED50 [6] | TD50 at 0.5 h [7] [mg/kg]
O=C1NN(C(=O)c2ccccc2Cl)C(c2ccccc2)=N/C1=C/c1ccccc1Cl | 300 | 30 | 30 | 148.17 | 100 mg/kg | 30 mg/kg | 300
Cc1ccc(/C=C2/N=C(c3ccccc3)N(C(=O)COc3ccccc3)NC2=O)cc1 |  | 300 | 300 |  | inactive | 300 mg/kg | 
Cc1ccc(/C=C2/N=C(c3ccccc3)N(C(=O)Cc3ccc(Cl)cc3)NC2=O)cc1 | 300 | 100 | 100 |  | 300 mg/kg | 300 mg/kg | 300
Cc1ccc(/C=C2/N=C(c3ccccc3)N(C(=O)c3ccc(C)cc3)NC2=O)cc1 |  | 100 | 30 | 145.83 | 30 mg/kg | 100 mg/kg | 300
COc1ccc(/C=C2/N=C(c3ccccc3)N(C(=O)c3ccc(C)cc3)NC2=O)cc1 | 300 | 100 | 30 | 151.5 | 30 mg/kg | 100 mg/kg | 300
Cc1ccc(C(=O)N2NC(=O)/C(=C\c3ccc(O)cc3)N=C2c2ccccc2)cc1 |  | 30 | 100 | 147.33 | 300 mg/kg | 100 mg/kg | 
NC(=O)N1c2ccccc2C=Cc2ccccc21 [CARBAMAZEPINE] |  |  |  | 169 |  |  | 
O=C1NN(C(=O)c2ccc(Cl)cc2)C(c2ccccc2)=N/C1=C/c1ccccc1 | 300 | 100 | 100 |  | 300 mg/kg | 300 mg/kg | 300
O=C1NN(C(=O)c2ccc(F)cc2)C(c2ccccc2)=N/C1=C/c1ccc(O)cc1 |  | 300 | 300 |  | inactive | inactive | 
O=C1NC(=O)C(c2ccccc2)(c2ccccc2)N1 [PHENYTOIN] |  | 30 |  |  |  | 30 mg/kg | 
COc1ccc(/C=C2/N=C(c3ccccc3)N(C(=O)c3ccc(Cl)cc3)NC2=O)cc1 | 300 | 100 | 100 |  | 300 mg/kg | inactive | 300
CCCC(CCC)C(=O)[O-].[Na+] [VALPROATE SODIUM] |  |  | 300 |  | inactive |  | 
Cc1ccc(/C=C2/N=C(c3ccccc3)N(C(=O)c3ccc(Cl)cc3)NC2=O)cc1 |  | 100 | 100 |  | 100 mg/kg | 300 mg/kg | 
